According to the EternaBench riboswitch data:

Test system: MS2 coat protein
Assay: apparent Kd, MS2 coat protein; higher = weaker binding; RNA-MaP array; FMN 200 µM where present
Outline: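 Stalled E. coli RNA polymerase transcribed each design on Illumina sequencing-chip clusters. The clusters were titrated with SNAP-549-labelled MS2 coat protein, starting at 0.7 or 1.5 nM and doubling up to 3 µM, first without ligand and then with constant ligand, in 100 mM Tris-HCl pH 7.5, 80 mM KCl, 4 mM MgCl2, BSA, DTT, yeast tRNA and Tween-20. Green signal was normalised to red-channel RNA signal and to the control-cluster median Fmax. The apparent Kd is the median of filtered binding-curve fits made for each cluster.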

[1] = designed as: ON switch for flavin mononucleotide, no ligand
[2] = ligand present: flavin mononucleotide, designed as: ON switch for flavin mononucleotide
[3] = designed as: OFF switch for flavin mononucleotide, no ligand
[4] = ligand present: flavin mononucleotide, designed as: OFF switch for flavin mononucleotide

| Sequence | apparent Kd [1] [nM] | apparent Kd [2] [nM] | apparent Kd [3] [nM] | apparent Kd [4] [nM] |
| --- | --- | --- | --- | --- |
| AACGGGUGGGUAGGAUAUGGCUAUGUCUCAUUGCUAGAAGGACCAGCUGCUACAUGAGGAUCACCCAUGUCGUAGUGCACCCAC | 93.2 | 24.5 |  |  |
| AUGGUGCAGGUACAGGAUAUGUUGCUCGUAACAUGAGGAUCACCCAUGUACCUAUGAGAUUAAAUGCAGAAGGGUGCACACCACG | 784 | 62.7 |  |  |
| UUAAAUCAUGUAGGAUAUGCAUGGCGAAGCUACGCAGAAGGACAUGAGGAUCACCCAUGUUCUAGCGUCUCAGUAGAGAUGCAA |  |  | 18.4 | 63.3 |
| ACUUACUGAGGAUAUACAUAGAUUUACAUGAGGAUCACCCAUGUUCCUCUAUGUAUAAAUGUAGAAGGCAGAAGUG |  |  | 22.4 | 120 |
| ACAGUCACAGUAACCUGUGGCCGUGAGGAUAUAUAUGGCUCGGAGCGGACAUGAGGAUCACCCAUGUAGAAGGCACGAACUAAA |  |  | 6.21 | 7.09 |
| UAAAUUAUACAAGGAUAUCUAUCGUAGUUUAGACUUACAUGAGGAUCACCCAUGUUAAUAUGUUUAGAGAAGGUGUAUUUUCAG | 43.3 | 22.5 |  |  |
| GGACGUCACAUGAACAUGAGGAUCACCCAUGUAACUAGACAUGAGGAUAUGGAACCUAAUUGGUUCCAGAAGGCAUGGACGUCC | 194 | 32.2 |  |  |
| UUAUCUAUGUAAGGAUAUAGAUGAUAUACGCAUCCGACAUGAGGAUCACCCAUGUUAUAUUUUGUCUAGAAGGUACAUUGUCGG | 204 | 179 |  |  |
| UGUUGUAUUACAGGAUAUCUAUUAUUUUUAUGUAGAGAAGGGUAUUCACAUGAGGAUCACCCAUGUAUAUACGAGGAAGUUGUG | 44.1 | 45.5 |  |  |
| GUCCUACAUGAGGAUCACCCAUGUAAGGAUAUGCUAGCGGUCGGCUGACUGACUGCUAGCAGAAGGUACAUGAU |  |  | 17.5 | 24.6 |
| GAUGAGGUAGGAUAUACGAUAAUAUAGGGUAGAUAUAUAACACAUGAGGAUCACCCAUGUAGAAGGACCAGUAG |  |  | 33.5 | 73.4 |
| CUAAAUCAUGUAGGAUAUGCGUGGCGAAGCUAUGCAGAAGGACAUGAGGAUCACCCAUGUCUUUCUGUCUGCGUACAGACGGAA |  |  | 23.5 | 135 |
| GAUCCUCGCGGAGGAUAUAUAAGUGGAUCACCCAUAGAAGGCCGAACAUGAGGAUCACCCAUGUGGAACAGGAUCACCGUUGUU | 79 | 77 |  |  |
| AAGUACGUAAAGAAGGCGCGGGCAACCAUUCUGCGAGGAUAUUUACAUGAGGAUCACCCAUGUGCAUGGGAUCGAGAAGAAUUG |  |  | 159 | 41.9 |
| AUUAACUACAUAGGAUAUUGUUACAUGAGGAUCACCCAUGUUAUAUGGGAACUAGGAAUAUUUGUCAAGAAGGAUGUGGUUACA | 232 | 33 |  |  |
| ACAUGAGGAUCACCCAUGUUUACAUGGAUUAUUAAUCUUGGAUAGGAUAUGUUAGUUAAGUAUUUACAGAAGGAUCAAUUCCUU |  |  | 27.7 | 20.2 |
| AUUGAUGUUGAGGAUAUGCUUUUAUUUAUAAUAGCAGAAGGCGAUACAUGAGGAUCACCCAUGUUCAUGGUAGU |  |  | 62.2 | 67 |
| ACAUGAGGAUCACCCAUGUAUUACAUGGUUAUGUUUAUUAACAGAAGGCGAAAUUACCACUGAAUCGAGGAUAUGUAUUCUAUA |  |  | 53.4 | 45.1 |
| UUUUAGUGAGGAUAUGUGGCUUCGAUCGUGAGAUCGAGGCUACAGAAGGCACAUGAGGAUCACCCAUGUUCCUU |  |  | 14.5 | 46.8 |
| CUUAUGUGAGGAUAUGUACAGAAAAAACUGGGUGUAACUGUACAGAAGGCACAUGAGGAUCACCCAUGUGCCUU |  |  | 16.9 | 13.8 |
| CAGCGAAAGCUGAAUCUGUAGAGAGAGGAUAUACAAGAAUAAAUCCAUACAUGAGGAUCACCCAUGUAGAAGGCUCUCUACAGU |  |  | 7.41 | 26.6 |
| AUCAGCUCGUCAGGAUAUACGUCACUGCGUCAGCAGUGUGGUACGAUCACAUGAGGAUCACCCAUGUAGAAGGGACGAGCUGAU |  |  | 12.7 | 215 |
| UGUGCGUAUGUGAGGAUAUGCUGGUCCUUGGCUCGGCAGAAGGCACAUGAGGAUCACCCAUGUGGUGUCGUACG |  |  | 75.5 | 199 |
| AAAACACAUGAGGAUCACCCAUGUAUCUGGACCAUAGGAUAUCCGCACCCACUAGGGCGUGGAGAAGGGUGAGCCC | 170 | 194 |  |  |

| Sequence | apparent Kd [1] [nM] | apparent Kd [2] [nM] | apparent Kd [3] [nM] | apparent Kd [4] [nM] |
| --- | --- | --- | --- | --- |
| UGGAUGGUAUGAGGAUAUGCGCGCGACACGCGCGCAGAAGGCAUGUCAAUAGACAUGAGGAUCACCCAUGUAUUAUCCAUCCAA | 201 | 14.8 |  |  |
| AUUGACUGAGGAUAUUGUACUGCUGACAUGAGGAUCACCCAUGUAUGCUAACUCGGCCGUCGAGAAGGCAGUCAUG |  |  | 29.2 | 17.3 |
| CGCGAUGCGGUUGGCCCUGGGCGAGAGGAUAUGGGCAGCAGGACAUGAGGAUCACCCAUGUUCUCUCAGAAGGCUCGAGCAGGC | 247 | 24.5 |  |  |
| AUUCUGCUCGCAGGAUAUCAGGAAAUGUUGAUCUUCUGUAUCUCCUACAUGAGGAUCACCCAUGUUGAGAAGGGCGAUGGCAAU |  |  | 65.7 | 400 |
| GGUGCGUUUGUGAGGAUAUGCUGGUCCUUGGUUCGGCAGAAGGCACAUGAGGAUCACCCAUGUGGUGUCGCACC |  |  | 94.6 | 51.5 |
| AAAUAGGCAGGAUAUACAUGAAAAUUAAAAAAAAAAAAAAAACAUGAGGAUCACCCAUGUAGAAGGGUCAAAAA |  |  | 97.5 | 92.9 |
| UUAACAUGAGGAUCACCCAUGUAUAGAUUGUUUAUUAGAAGUGAGGAUAUAUAUAAAAUUAGGUAGUAGAAGGCACUGGGUUUU | 30.5 | 31.9 |  |  |
| CUACCUUAUGAGAAGGCGGUCAUGAAACAUGAUCGAGGAUAUCAUGUAAACAUGAGGAUCACCCAUGUAUGGGUAUUAUGGUAU | 146 | 26.4 |  |  |
| ACAUUUUAUGCAGGAUAUUGACAUAUAUUUAAACAAGAAGGGCAUUACAUGAGGAUCACCCAUGUUAUAAUGGUAUAUAAGUUC |  |  | 21.4 | 19.2 |
| AGCUGUGGCCGAGGAUAUCUAUCUCAAAUAACCGAAAUAUAAUCGGACAUGAGGAUCACCCAUGUAGAGAAGGCGGUCUCAGCA |  |  | 14.5 | 26.1 |
| AUACAUGAGGAUCACCCAUGUUACUGGGUCUUAAUAGAUCGUAGAAGGAUGUUAUUAUAAAUUUCAUAGGAUAUACUAUUUUGU |  |  | 61.1 | 38.6 |
| GGUGGGUUGCUACCGGCACAUGAGGAUCACCCAUGUUUUGGGAAGGAUAUGGUACCUAUUUGGUACCAGAAGGUCCCGUUGGUG | 330 | 239 |  |  |
| AUUUAAAAGCAGAAGGGCAAGGUGGAUCCCUCACAUGAGGAUCACCCAUGUCUAGGCUUUACCGUGCAGGAUAUGCAAGUAAUA | 26 | 58.5 |  |  |
| UAAAUCGGAGGAUAUACAUGAGGAUCACCCAUGUAAUCGCGUUGGCAUCGGUGGGUUAGUAGAAGGCUGUAAAU |  |  | 30.5 | 45.3 |
| UCGGCGCGAGGAUAUGCGGUUUGUGCUUUGGGCCCUGGCGUACAUGAGGAUCACCCAUGUAGAAGGCGCGUUGC |  |  | 19.4 | 20 |
| CCAUCAGCGGGCGGAUCGGUUGGACAUGAGGAUCACCCAUGUAGAAGGACCGGUGGAUUCCGGCGGUAGGAUAUACAUUUGGUG |  |  | 9.1 | 16.3 |
| AAUUAGGUCACAGGAUAUACAACAUCCAUUGCUGUAGAAGGGUGUCACAAUCAUAUCUGACAUGAGGAUCACCCAUGUUUCCAC | 85.8 | 33.3 |  |  |
| UGAUACUAAGAGAAGGUUCAAACUACAUAUUGCAUACAUGAGGAUCACCCAUGUUGGUGAAUAAGAAAGGAUAUUUUACUGUAU |  |  | 46.3 | 34.3 |
| AAUUGGAUGCAGAAGGCAUGGACGACUCGUCACAUUAACAUGAGGAUCACCCAUGUCAAAAUACAUGAGGAUAUGCAUCCUAAA | 140 | 12 |  |  |
| UUGAAGAAUUAAGGAUAUUGAUUACAUAUGUUAAACAUGAGGAUCACCCAUGUGGGUUGCGGUAUCGAGAAGGUAAAUUAAUAG | 115 | 107 |  |  |
| AUCAGCUCGUCAGGAUAUACGUCACUGCGUCAGCAGUGUGGUAAGAUCACAUGAGGAUCACCCAUGUAGAAGGGACGAGCUGAU |  |  | 39.7 | 696 |
| CGAGUCGGUUGCCCUGCAGUACAUGAGGAUCACCCAUGUCGGAGAAGGUGCACAAAGGAAUCGGGCAAGGAUAUCCGGCGUGAA |  |  | 8.21 | 7.98 |
| ACAUAAAUUCGAGGAUAUCGGUGAUAAAGAAGACGAGAAGGCGAUUAAAGAGAGAUGGUUAUAGACAUGAGGAUCACCCAUGUA | 28.6 | 22.8 |  |  |
| CACAAGAAAGUCGAAGGUUGAAGUAGAAGGACAACAACAUGACAUGAGGAUCACCCAUGUGCCAUGUAGGAUAUGCUUUAAUCG |  |  | 9.14 | 8.28 |
